According to PubChem BioAssay AID552 (SRMLSC, 2006):
Out of some 20,000 compounds screened, about 10 (0.05%) were called active. Rule as the data show it: active = inhibition above about 40%; inactive = the rest. The sample as a whole holds a higher share of actives than the screen did.

Test: antibacterial activity on E. coli BW25113 – strain BW25113 wild type, absorbance readout, primary screen (AID 552);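 also: bacteria exposed to compound for 20 hours at 37 °C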
Details: E. coli BW25113 growth inhibition, OD600; at 10 µM; active compounds read high
Summary of the method: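 System: bacterial strain in a whole-cell growth screen; medium: LB broth with 50 µg/mL kanamycin; detection: absorbance at 615 nm; schedule: 20 h exposure, 37 °C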

inhibition, inactive:
CCc1ccc(CCC(=O)Nc2ccc(S(N)(=O)=O)cc2)o1 -21.2%, COc1c(C(=O)N2CCCC2)ccc2ccccc12 -8.42%, COc1ccccc1-c1cc(C(=O)NCCCn2ccnc2)no1 -4.16%, COC(=O)c1ccc(C2CC(=O)Nc3cc(OC)c(OC)cc32)cc1 (stereo not drawn) -20.6%, CSc1ccc(S(=O)(=O)Nc2cccc(F)c2)cc1 -8.18%, COC(=O)c1cc(C(=O)OC)cc(N2C(=O)CC(N3CCN(c4ccccc4)CC3)C2=O)c1 (stereo not drawn) -20%, O=C(COc1ccc(F)cc1)N(CC1=CCS(=O)(=O)C1)c1ccccc1 -20.6%, COC(=O)c1ccc(Oc2nc(NC(C)C)nc(SC)n2)cc1 -19.1%, COCCOC(=O)C1=C(C)NC(=O)CC1c1cc2c(cc1Br)OCO2 (stereo not drawn) -1.9%, Cc1cc(NC(=O)CN2CCC(O)(c3cccc(F)c3)CC2)no1 -0.42%, O=C(Cc1nn[nH]n1)NCCC1=CCCCC1 17.3%, COCCCNC(=O)CSc1nc2ccc(N3CCOCC3)cc2c(=O)n1CCc1ccccc1 1.57%, CCC(=O)Nc1nc(OC)cc(OC)n1 -16.5%, Cc1cc2c(cc1C)NC(c1ccccn1)C1=C(CC(C)(C)CC1=O)N2 (stereo not drawn) -18.9%, O=C(CCOc1ccccc1)NCc1ccccc1 14.8%, COc1ccc(OC)c(C(=O)c2ccc(C(=O)O)cc2)c1 -4.3%, CCCCSc1nnc(-c2ccc(NC(=O)CC)cc2)n1C -21.9%, COc1ccc(CC(NC(C)=O)C(=O)NC2CCN(C(=O)Nc3ccc(C#N)cc3)CC2)cc1OC (stereo not drawn) -1.03%, CC1(C)CC(=O)C=C(NCc2ccncc2)C1 -1.29%, COc1cccc(-c2nc(S(=O)(=O)c3ccccc3)c(N3CCOCC3)o2)c1 7.07%, CCOC(=O)N1CCN(CC(=O)c2c(C)[nH]c3ccccc23)CC1 8.75%, CCN1CCN(C(=O)CN(C)S(=O)(=O)c2ccc(OC)cc2)CC1 -16.9%, CCOC(=O)c1c(C)nc(-c2ccccc2)nc1NC(=O)C(C)C -20.2%
